Source: PubChem
PREPL inh: inhibitors of human prolyl oligopeptidase-like enzyme PREPL; recombinant PREPL, fluorescence polarization activity-based probe; inhibition, % at 5.96 µM; 320,000 compounds, 0.68% hits; AID 2751; in the data active means inhibition above about 43%;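 further: 0% = enzyme with DMSO and 100% = wells lacking enzyme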
Target sequence (Q4J6C6 whole entry, looked up): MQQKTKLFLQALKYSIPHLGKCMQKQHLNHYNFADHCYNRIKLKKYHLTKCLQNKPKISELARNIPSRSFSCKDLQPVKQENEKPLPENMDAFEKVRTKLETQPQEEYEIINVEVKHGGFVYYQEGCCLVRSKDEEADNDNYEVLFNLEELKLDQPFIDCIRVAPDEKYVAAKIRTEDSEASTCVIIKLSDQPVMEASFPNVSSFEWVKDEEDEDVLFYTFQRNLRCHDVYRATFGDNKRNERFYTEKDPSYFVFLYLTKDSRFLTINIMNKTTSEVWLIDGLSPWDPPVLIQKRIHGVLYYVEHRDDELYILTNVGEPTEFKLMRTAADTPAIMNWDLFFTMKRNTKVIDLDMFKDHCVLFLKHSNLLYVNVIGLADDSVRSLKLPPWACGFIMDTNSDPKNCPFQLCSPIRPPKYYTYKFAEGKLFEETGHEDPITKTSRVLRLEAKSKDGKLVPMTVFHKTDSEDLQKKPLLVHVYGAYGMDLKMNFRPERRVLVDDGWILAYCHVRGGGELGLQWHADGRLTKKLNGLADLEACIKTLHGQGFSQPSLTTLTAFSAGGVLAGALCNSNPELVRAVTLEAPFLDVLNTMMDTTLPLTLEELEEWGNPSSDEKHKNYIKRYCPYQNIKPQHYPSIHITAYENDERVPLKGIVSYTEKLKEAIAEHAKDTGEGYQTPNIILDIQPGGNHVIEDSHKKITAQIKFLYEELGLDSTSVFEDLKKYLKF
T cruzi inh: blocks replication of Trypanosoma cruzi; T. cruzi beta-gal in NIH3T3, luminescence, 90 h; inhibition, % (no concentration beside the values); 300,000 compounds, 1.4% hits;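 active means mean inhibition across valid replicates above about 55%, limit read from the data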;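 further: signal also drops with host cell toxicity which is not excluded here; 0% = plate median of DMSO wells and 100% = zero luminescence signal; higher percent means less beta-gal luminescence so fewer parasites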
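System: Mouse NIH/3T3 fibroblasts infected with β-gal-expressing T. cruzi Tulahuen C4 | Quantity: NIH/3T3 cells, 5,000 per well | Reagent: 5000 reporter trypomastigotes per well | Dosing: Compound pinned at 50 nL/well, DMSO | Schedule: 3 h host attachment, then at least 90 h co-culture | Detection: GalScreen luminescence, 60 min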
Beta cell apopt: blocks beta cell apoptosis; INS-1E cytokine-induced death, ATP luminescence, 48 h; percent of positive-control rescue, neutral wells zero; protection from apoptosis, % (concentration not given with the values); 300,000 compounds, 0.8% hits;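 active means Every replicate reaches about 75%, or at least half do and their mean reaches it too, limit read from the data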;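 further: 0% = cytokine-treated negative control wells and 100% = positive control rescue; higher means more ATP so stronger rescue from cytokine killing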
GRIN3A LBD mod: modulators (binders) of human NR3A ligand-binding domain | 340,000 compounds, 2.5% hits | NR3A LBD differential scanning fluorimetry, Tm shift; 0% = protein alone, 100% = glycine-bound protein | Tm shift relative to glycine control, % at 25 µM;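 active means melting temperature shift of at least 10% of the positive control shift, at one fixed dose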
CSC inhib: cancer stem cell inhibition; cancer stem cell-like cells viability, luminescence; inhibition, % at 7.5 µM; 300,000 compounds, 1.1% hits; AID 2717; in the data active means inhibition above about 75%; tested in HMLE shEcad cells
CHOP inhibitor: inhibitors of CHOP induction in ER stress response; AID 2732; inhibition, % at 10 µM; CHO-K1 CHOP-promoter luciferase, tunicamycin-induced, 15-18 h; 220,000 compounds, 3.8% hits;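 active means compounds that reduced the stress-induced luciferase reporter signal by more than about 70% of percent inhibition, limit read from the data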;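 further: 0% = tunicamycin plus vehicle and 100% = wells without tunicamycin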
Active calls of the source: *. In the library only some 6.7% were active in any assay of this set; here they are far more common.

For COc1ccc(C2NC(C(=O)O)Cc3c2[nH]c2ccccc32)cc1CN1CCN(c2ccc(F)cc2)CC1 (configuration not stated) the results were PREPL inh 35, T cruzi inh 23, Beta cell apopt 1, GRIN3A LBD mod -2, CSC inhib -11 and CHOP inhibitor -15.
CCC(=O)NC(c1cccs1)c1ccc2cccnc2c1O (configuration not stated) was read as PREPL inh 1, T cruzi inh 78*, Beta cell apopt 107*, GRIN3A LBD mod -3, CSC inhib 106* and CHOP inhibitor 86*.
`CCc1cccc2sc(N3CCN(C(=O)c4ccc([N+](=O)[O-])o4)CC3)nc12` gave PREPL inh 21, T cruzi inh 64*, Beta cell apopt 25, GRIN3A LBD mod -7 and CSC inhib 5.
O=C(O)c1cccc(NC(=O)c2ccc(CN3C(=O)c4ccccc4C3=O)cc2)c1 was read as PREPL inh 4, T cruzi inh -13, Beta cell apopt -7, GRIN3A LBD mod -1 and CSC inhib -13.
O=C(Nc1csc([N+](=O)[O-])c1)Nc1ccccc1Cl was read as PREPL inh 12, T cruzi inh 45, Beta cell apopt 42, GRIN3A LBD mod 39*, CSC inhib 10 and CHOP inhibitor 20.
For CCN=c1scc(-c2ccc3c(c2)NC(=O)CO3)n1N=C1CCCC1 the results were PREPL inh 23, T cruzi inh -11, Beta cell apopt 3, GRIN3A LBD mod -2 and CSC inhib 0.
`CC(=O)Nc1ccc(S(=O)(=O)Nc2cccc(-c3nc4ccccc4o3)c2)cc1` gave PREPL inh -66, T cruzi inh 2, Beta cell apopt 7, GRIN3A LBD mod 12*, CSC inhib 31 and CHOP inhibitor -3.
`CCN1CCN(c2nc(-c3ccccn3)nc3ccccc23)CC1` gave PREPL inh 9, T cruzi inh 35, Beta cell apopt 14, GRIN3A LBD mod -3, CSC inhib -18 and CHOP inhibitor -21.
`O=C(c1cn(-c2ccccc2)nc1-c1cccnc1)N1CCN(S(=O)(=O)c2ccc(Cl)cc2)CC1` gave GRIN3A LBD mod 0.
Screening CN1C(=O)c2cccc3c(Cl)ccc(c23)C1=O returned PREPL inh 1, T cruzi inh -1, Beta cell apopt -6, GRIN3A LBD mod 2, CSC inhib 5 and CHOP inhibitor 26.
Screening CC1CCCN(S(=O)(=O)c2cc3c4c(c2)C(C)C(=O)N4CCC3)C1 (configuration not stated) returned PREPL inh -4, T cruzi inh -7, Beta cell apopt -4, GRIN3A LBD mod 2 and CSC inhib -3.
Screening CCCn1nnnc1SCC(=O)c1ccc2c(c1)OCCO2 returned PREPL inh -10, T cruzi inh -17, Beta cell apopt -6, GRIN3A LBD mod -12, CSC inhib -13 and CHOP inhibitor 85*.
CCCCOc1ccc(C(=O)N/C(=C/C=C/c2ccccc2)C(=O)NCCO)cc1 was read as PREPL inh 1, T cruzi inh 0, Beta cell apopt -7, GRIN3A LBD mod -1, CSC inhib -6 and CHOP inhibitor 8.
For CCOC(=O)c1cc2c(ccn2C)n1Cc1ccccc1C the results were PREPL inh 8, T cruzi inh 17, Beta cell apopt 27, GRIN3A LBD mod 2, CSC inhib 13 and CHOP inhibitor 70*.
Screening O=[N+]([O-])c1ccc(-n2cnc3ccccc32)c([N+](=O)[O-])c1 returned PREPL inh 5, T cruzi inh 71*, Beta cell apopt 118*, GRIN3A LBD mod -1, CSC inhib -6 and CHOP inhibitor -1.
For Cc1c(NC(=O)COC(=O)c2ccc(O)cc2)c(=O)n(-c2ccccc2)n1C the results were PREPL inh 3 and GRIN3A LBD mod 0.
O=C(NCC(c1ccccc1Cl)N1CCCC1)C1CCN(C(=O)Nc2ccccc2)CC1 (configuration not stated) was read as PREPL inh 0, Beta cell apopt 3, GRIN3A LBD mod 1 and CSC inhib -7.
Cc1cc(C)c2[nH]c(=O)c(CN(Cc3cccnc3)C(=S)NCCCN(C)C)cc2c1 was read as PREPL inh 9, T cruzi inh 13, Beta cell apopt -18, GRIN3A LBD mod 1, CSC inhib -10 and CHOP inhibitor 7.
`COc1cccc(/C=C2\SC(=S)N(N3C(=O)CCCC3=O)C2=O)c1` gave PREPL inh -4, T cruzi inh -11, Beta cell apopt -5, GRIN3A LBD mod 24*, CSC inhib 1 and CHOP inhibitor 26.
`COc1cccc(-c2nc(C(=O)NCC3CCCO3)cc3c2[nH]c2ccccc23)c1` (configuration not stated) gave PREPL inh 3, T cruzi inh 38, Beta cell apopt 33, GRIN3A LBD mod -6 and CSC inhib 30.
`COc1ccc([N+](=O)[O-])cc1NC(=O)Cc1ccc(C)cc1` gave PREPL inh 4, T cruzi inh -1, GRIN3A LBD mod -1 and CHOP inhibitor 8.
Screening O=C(NNc1ccc(-c2csnn2)cc1)c1cc(Cl)cc(Cl)c1 returned PREPL inh 0, T cruzi inh 28, Beta cell apopt 1, GRIN3A LBD mod 5, CSC inhib 87* and CHOP inhibitor 15.
Screening CCOc1cc(/C=C2\N=C(SCC)SC2=O)cc([N+](=O)[O-])c1OC(C)=O returned PREPL inh 4, T cruzi inh -3, Beta cell apopt -15, GRIN3A LBD mod 6, CSC inhib 7 and CHOP inhibitor 28.
For COc1ccc(OC)c(NC(=O)NNS(=O)(=O)c2ccc(C)cc2C)c1 the results were PREPL inh -11, T cruzi inh -10, Beta cell apopt -8 and GRIN3A LBD mod 3.
Screening CC(C)COc1ccc(CNC(=S)Nc2ccccc2)cc1Cl returned PREPL inh -1, T cruzi inh 9, Beta cell apopt 9, GRIN3A LBD mod 15* and CSC inhib 26.
`CCN(CC)CC(=O)Nc1cccc2c1C(=O)c1ccccc1C2=O` gave PREPL inh 4, T cruzi inh 32, Beta cell apopt 6, GRIN3A LBD mod 0, CSC inhib 18 and CHOP inhibitor 77*.
Screening COC(=O)c1ccc(NC(=O)CNc2ccccc2)cc1 returned PREPL inh 7, T cruzi inh 4, Beta cell apopt 5, GRIN3A LBD mod 42*, CSC inhib -6 and CHOP inhibitor -17.
For O=C(Nc1ccccc1N1CCCC1)c1ccc([N+](=O)[O-])o1 the results were PREPL inh 7, T cruzi inh 62*, Beta cell apopt -17, GRIN3A LBD mod -1 and CSC inhib 10.
